# Screens (PubChem)
# Rad51 HR inh: human RAD51 strand exchange inhibitors, primary screen, biochemical, fluorescence; hRad51 DNA strand exchange, fluorescence dequenching; AID 1385, 2008; DNA repair protein RAD51 homolog 1 (Homo sapiens), Q06609; inhibition, % at 10 µM; 0.085% of 200,000 active;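 active = inhibition above 40% at the single screening dose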;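 also: 0% = DMSO control wells and 100% = blanks with heterologous ssDNA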
# Target sequence (Q06609 whole entry, looked up): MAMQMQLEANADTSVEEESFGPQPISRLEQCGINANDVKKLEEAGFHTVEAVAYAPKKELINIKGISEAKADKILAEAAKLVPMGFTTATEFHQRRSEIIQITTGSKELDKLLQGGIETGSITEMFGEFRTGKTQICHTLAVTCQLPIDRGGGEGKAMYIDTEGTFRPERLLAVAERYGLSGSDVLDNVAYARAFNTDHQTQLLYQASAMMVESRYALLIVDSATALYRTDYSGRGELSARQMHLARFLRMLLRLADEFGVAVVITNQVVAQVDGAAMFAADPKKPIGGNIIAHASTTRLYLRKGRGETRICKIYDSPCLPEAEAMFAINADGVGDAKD
#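 System: human Rad51 nucleoprotein filaments preassembled on unlabelled ssDNA. Reagent: labelled 47-mer dsDNA for strand exchange. Schedule: 30-min compound preincubation and 15-min exchange, both room temperature. Measured by: FRET fluorescence dequenching, excitation 485 nm, emission 520 nm. Read-out: Fluorescence-based percent inhibition, control- and blank-normalised. Benchmarks: plate controls and plate blanks.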
# PKD1 inh: inhibitors of human PKD1 kinase, biochemical, fluorescence polarization. 0.056% of 200,000 active. inhibition, % (test concentration not listed). PKD1 kinase fluorescence polarization assay. Serine/threonine-protein kinase D1 (Homo sapiens), Q15139; in the data active = inhibition above about 50%
# ROMK primary: ROMK potassium channel modulators, primary screen, cell-based, thallium flux, MLSMR library; B-score at 10 µM; AID 1918, 2009; Tet-inducible ROMK, thallium flux fluorescence; actives lie on both sides; 2% of 130,000 active;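 active = signal ratio slope over the read window, or its plate-corrected B-score, at least 3 SD from the plate mean, either direction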;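 also: B-score of the F/F0 ratio slope over 7 to 12 s after thallium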
# Cl transport mod: KCC2 cotransporter modulators, thallium flux, primary screen, cell-based, HEK293 KCC2, FluoZin-2 fluorescence, MLSMR; Solute carrier family 12 member 5 (Homo sapiens), Q9H2X9; KCC2 cells, thallium flux FluoZin-2 fluorescence; B-score of Tl+ flux slope (higher = more flux/activation; lower = inhibition) at 10 µM; 2.2% of 190,000 active; AID 1456, 2008;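 active = thallium flux slope and its plate-corrected score both differing from the plate sample mean at a set confidence after two filtering rounds, in either direction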;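 also: slope of fluorescence scaled to starting intensity during 10 to 20 s after thallium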
# KCC2 secondary: KCC2 modulators in sodium-free buffer, confirmation, cell-based, HEK293 KCC2, thallium flux, secondary assay; FluoZin2 fluorescence; active compounds read high; shares compounds with Cl transport mod; AID 1713, 2009; normalised thallium flux (F/F0 slope) at 10 µM; 15% of 3,700 active;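 active = thallium flux slope above the same plate's solvent-only control mean plus 3 SD; inconclusive = the two replicate wells disagree; inactive = no significant difference from solvent-only control wells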
# KCC2 bumet counter: thallium flux persisting under bumetanide in KCC2 cells, confirmation, counter-screen for KCC2 modulator project, cell-based, HEK293 KCC2, FluoZin2, secondary assay 3 | shares compounds with Cl transport mod | HEK293-KCC2 + bumetanide/ouabain; active compounds read high | normalized thallium flux at 10 µM | 49% of 3,700 active | AID 1714, 2009;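 active = thallium entry rate above the same plate's blocked-transporter control wells by more than 3 SD; inconclusive = the two repeat wells disagree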;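 also: raw slope of fluorescence over initial fluorescence between 10 and 20 s after thallium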
# KCC2 secondary2: KCC2 modulators without ouabain present, confirmation, cell-based, HEK293 KCC2, thallium flux, FluoZin2, secondary assay 2. shares compounds with Cl transport mod. thallium flux FluoZin2 fluorescence; actives lie on both sides; F/F0 rise rate, 10–20 s post-thallium. normalized thallium flux at 10 µM. 23% of 3,700 active. AID 1715, 2009;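 active = thallium flux slope more than 3 SD above or below the plate's solvent-only control mean, mostly below; inconclusive = the two repeat wells disagreed; inactive = no significant shift from solvent-only controls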;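 also: raw slope with 0.1% DMSO as baseline and bumetanide as block control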
# HEK counter1: thallium flux modulation in parental HEK cells, confirmation, counter-screen for KCC2 modulator project, cell-based, counterscreen 1 | HEK293 parental cells, thallium flux FluoZin2, ouabain; baseline-ratio fluorescence slope, 10–20 s after thallium | thallium flux rate (normalised fluorescence) at 10 µM | 46% of 3,700 active | shares compounds with Cl transport mod;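 active = thallium flux rate significantly above the same plate's solvent-only control wells, beyond their mean plus 3 SD; inconclusive = the two replicate wells gave conflicting results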
# KCC2 ouabain: KCC2 inhibitors and activators, ouabain retest, confirmation, HEK-KCC2 cells. shares compounds with Cl transport mod. HEK293-KCC2, thallium flux FluoZin2 fluorescence; bidirectional: low = inhibitor, high = activator. AID 1717, 2009. raw Tl+ flux slope (below DMSO = inhibition, above = activation) at 10 µM. 48% of 3,700 active;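 active = thallium flux slope beyond 3 SD from same-plate DMSO control mean in most replicates, usually higher, sometimes lower; inconclusive = repeat tests gave conflicting results; inactive = no significant difference from controls in most replicates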;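 also: slope of initial-normalized fluorescence between seconds 10 and 20 after thallium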
# HEK counter2: native HEK Tl+ uptake effects, second counter-screen – HEK cells, counterscreen 2, counter-screen for KCC2 modulator project, confirmation; shares compounds with Cl transport mod; thallium flux slope at 10 µM; HEK293 parental, thallium flux FluoZin-2 fluorescence slope; 33% of 3,700 active; AID 1718, 2009;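 active = thallium flux slope above the same plate's solvent-control mean plus 3 SD in both duplicate wells; inconclusive = duplicate wells that disagreed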;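 also: run without ouabain in cells lacking the KCC2 cotransporter; slope of fluorescence scaled to its starting value between 10 and 20 s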
# An asterisk follows results filed as active; ? = inconclusive; nt = no result given. Sampled rows, rich in hits. Any-hit rate of the full collection: about 3%.
SMILES,Rad51 HR inh,PKD1 inh,ROMK primary,Cl transport mod,KCC2 secondary,KCC2 bumet counter,KCC2 secondary2,HEK counter1,KCC2 ouabain,HEK counter2
CN(Cc1ccc2nonc2c1)Cc1nc(CC2CC2)no1,nt,1,-0.46,0.25,nt,nt,nt,nt,nt,nt
CCOC(=O)c1c(CSC(=N)N)n(C)c2cc(Br)c(OC(C)=O)cc12,6,nt,nt,-0.21,nt,nt,nt,nt,nt,nt
CN(C)c1ccc(/C=C/c2ccc3c4ccccc4ccc3[n+]2-c2ccccc2)cc1,51*,1,-1.3,-3.2*,0.005,0.0041,0.024*,?,0.014*,0.01
CC(C)(C)C(=O)/C=c1\[nH]c(=O)/c(=C\c2ccccc2F)s1,3,-4,0.93,18*,0.0078,0.024*,0.038*,0.015*,0.032*,0.018*
Cc1cccc(C(=O)Nc2nnc(-c3ccco3)o2)c1,2,-10,nt,4.7,nt,nt,nt,nt,nt,nt
O=C(NC(=S)Nc1nc(-c2cccc([N+](=O)[O-])c2)cs1)c1cc(Cl)ccc1Cl,1,1,0.0085,6.1*,0.0097,0.011*,0.032,0.0088*,0.027*,0.01*
Cn1cccc1/C=C1\SC(=S)N(NC(=O)c2ccccc2O)C1=O,nt,nt,nt,-2.9,nt,nt,nt,nt,nt,nt
CC(=O)NCCC(=O)N1CCCC(CNC(=O)c2ccc(-c3ccccc3)cc2)C1 (stereo not drawn),-6,2,1.1,-4.5*,0.0078,0.0053,?,0.006,0.013*,0.0091
COc1cccc(C(=O)NC2CC3CCCC(C2)N3S(=O)(=O)c2ccccc2)c1 (stereo not drawn),14,nt,nt,nt,nt,nt,nt,nt,nt,nt
CCOC(=O)C1CCCN(C(=O)c2cc3nc(-c4cccc(OC)c4)cc(C(F)(F)F)n3n2)C1 (stereo not drawn),-6,2,nt,nt,0.007,0.0044,0.029,0.0073,0.02,0.01
O=C(NCc1ccco1)C(=O)NCC1OCCCN1S(=O)(=O)c1ccccc1 (stereo not drawn),1,-6,0.4,-0.07,nt,nt,nt,nt,nt,nt
O=C(CCc1nnc(COc2ccccc2)o1)NCc1ccccc1C(F)(F)F,8,1,-0.11,-3.2*,0.0074,0.0063,0.036,0.0039,0.017*,0.011
CC(C)NC(=S)N=Nc1c(O)[nH]c2ccc(C(C)C)cc12,4,-4,nt,4.1*,0.0079,0.013*,0.032,0.015*,?,0.014*
CCOC(=O)Cc1nc2ccccc2n(CC#N)c1=O,-3,-4,0.91,-0.018,nt,nt,nt,nt,nt,nt
CC(C)CNC(=S)NC1CC2CCC(C1)N2Cc1ccccc1 (stereo not drawn),nt,5,nt,nt,nt,nt,nt,nt,nt,nt
COCCNC(=S)N/N=C(\C)c1ccc(Cl)c(Cl)c1,8,2,-0.38,6.6*,?,0.032*,0.036,?,0.029*,?
COc1ccc(C(=O)C2CCCN(C(=O)c3noc4c3CCCC4)C2)c(C)c1 (stereo not drawn),-14,0,0.23,nt,0.0064,0.004,0.028,?,0.017,0.01
CC(C)CNC(=O)c1ccccc1NC(=O)c1ccccc1N(C)S(C)(=O)=O,6,-2,0.38,-3.8*,0.0065,0.0047,?,?,0.019,0.01
